Experimental data reported in ChEMBL document CHEMBL1145211, “Substituted 5,5'-diphenyl-2-thioxoimidazolidin-4-one as CB1 cannabinoid receptor ligands: synthesis and pharmacological evaluation” (J Med Chem, 2005).

Key:
Cannabinoid receptor 1 [1] = target: T1, Cannabinoid receptor 1 (Homo sapiens, UniProt P21554); conditions: CHO, at 10 µM
[2] = target: Cannabinoid receptor 2 (Homo sapiens) (UniProt P34972); assay: Displacement of [3H]CP-55940 from human CB2 receptor expressed in CHO cells at 10 uM; format: cell-based
How it was run: (§1)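 Membranes (40 µg) from CHO cells stably expressing human CB1 or CB2, with 1 nM [3H]SR141716A (CB1) or 1 nM [3H]CP-55,940 (CB2), and compound at 10 µM. Incubated 1 h at 30 °C in Tris-HCl pH 7.4 with MgCl2, EDTA and 0.5% BSA. Nonspecific binding defined with 10 µM HU-210. Bound ligand recovered on PEI-treated GF/B filters for scintillation counting; reported as % radioligand displaced.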

Cannabinoid receptor 1 [3] = target: T1, Cannabinoid receptor 1; assay: Displacement of [3H]SR-141,716A from human Cannabinoid receptor 1 (CB1 receptor) expressed in CHO cells at 10 uM; format: cell-based
How it was run: as §1

Cannabinoid receptor 1 [4] = target: T1, Cannabinoid receptor 1; assay: biochemical; format: cell-based, CHO
Cannabinoid receptor 1 [5] = target: T1, Cannabinoid receptor 1; assay: Inhibition of [3H]SR-141,716A binding to human CB1 receptor expressed in CHO cells; format: cell-based
How it was run: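 Competition curves on hCB1-CHO membranes (40 µg) with 1 nM [3H]SR141716A and varying compound concentrations, up to 10^-5 M. Incubated 1 h at 30 °C, pH 7.4, 0.5% BSA; final DMSO below 0.1%. Nonspecific binding defined with 10 µM HU-210; filtration, then counting. Ki derived from IC50 by nonlinear fitting and Cheng-Prusoff (Kd 1.13 nM). Mean ± SEM of at least four experiments, each in duplicate.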

Cannabinoid receptor 1 [6] = target: T1, Cannabinoid receptor 1; conditions: CHO, 10 uM

T1 sequence (P21554 whole entry): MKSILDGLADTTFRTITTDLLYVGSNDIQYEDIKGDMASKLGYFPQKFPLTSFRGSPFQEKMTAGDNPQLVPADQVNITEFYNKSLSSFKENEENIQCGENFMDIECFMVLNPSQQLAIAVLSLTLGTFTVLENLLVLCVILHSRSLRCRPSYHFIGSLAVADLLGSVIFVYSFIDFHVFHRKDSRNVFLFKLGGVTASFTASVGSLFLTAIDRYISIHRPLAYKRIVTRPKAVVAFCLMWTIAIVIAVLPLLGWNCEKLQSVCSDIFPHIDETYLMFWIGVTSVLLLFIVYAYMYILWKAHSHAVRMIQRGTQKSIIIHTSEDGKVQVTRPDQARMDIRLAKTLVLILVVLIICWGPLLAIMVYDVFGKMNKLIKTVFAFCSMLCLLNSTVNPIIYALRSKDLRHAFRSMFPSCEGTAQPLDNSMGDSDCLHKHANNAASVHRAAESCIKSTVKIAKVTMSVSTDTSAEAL
Cannabinoid receptor 2 (Homo sapiens), sequence (P34972 whole entry): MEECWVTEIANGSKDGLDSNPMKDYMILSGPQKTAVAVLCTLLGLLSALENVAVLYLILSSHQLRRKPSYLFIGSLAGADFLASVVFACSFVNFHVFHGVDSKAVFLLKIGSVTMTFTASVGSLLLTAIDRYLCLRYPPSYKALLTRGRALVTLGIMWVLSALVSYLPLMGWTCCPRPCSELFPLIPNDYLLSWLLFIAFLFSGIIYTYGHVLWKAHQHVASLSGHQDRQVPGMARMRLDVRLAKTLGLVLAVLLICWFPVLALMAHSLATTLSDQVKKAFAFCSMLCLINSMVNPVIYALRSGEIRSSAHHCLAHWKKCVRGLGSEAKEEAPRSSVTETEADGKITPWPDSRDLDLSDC

Structure (SMILES)	Decrease (Cannabinoid receptor 1 [1])	Displacement [2]	Displacement (Cannabinoid receptor 1 [3])	Ki (Cannabinoid receptor 1 [4])	Ki (Cannabinoid receptor 1 [5])	Increase (Cannabinoid receptor 1 [6])
C=CCN1C(=O)NC(c2ccc(I)cc2)(c2ccc(I)cc2)C1=O	-74%	–	–	–	–	–
COCCCN1C(=O)C(c2ccccc2)(c2ccccc2)NC1=S	–	< 15%	29.4%	–	–	–
CCCCN1C(=O)C(c2ccc(Br)cc2)(c2ccc(Br)cc2)NC1=S	–	< 15%	73.8%	1410 nM	–	–
O=C1N(Cc2ccco2)C(=S)NC1(c1ccccc1)c1ccccc1	–	< 15%	59.2%	–	–	–
O=C1N(Cc2ccccc2)C(=S)NC1(c1ccc(Br)cc1)c1ccc(Br)cc1	-74%	< 10%	76%	993 nM	–	–
CCCCCCN1C(=O)C(c2ccccc2)(c2ccccc2)NC1=S	–	< 10%	38.5%	–	–	–
C=CCN1C(=O)C(c2ccc(I)cc2)(c2ccc(I)cc2)NC1=S	-74%	< 20%	94.2%	589 nM	–	–
CCCCCCCN1C(=O)C(c2ccc(Br)cc2)(c2ccc(Br)cc2)NC1=S	–	< 10%	34.2%	–	–	–
CCN1C(=O)C(c2ccccc2)(c2ccccc2)NC1=S	–	< 10%	40%	–	–	–
O=C1N(CCc2ccccc2)C(=S)NC1(c1ccc(Cl)cc1)c1ccc(Cl)cc1	–	< 15%	79.4%	3800 nM	–	–
CCCCCCCCN1C(=O)C(c2ccc(Cl)cc2)(c2ccc(Cl)cc2)NC1=S	–	< 10%	36.6%	–	–	–
CC(C)N1C(=O)C(c2ccccc2)(c2ccccc2)NC1=S	–	< 10%	42.8%	–	–	–
CCCCCCCN1C(=O)C(c2ccccc2)(c2ccccc2)NC1=S	–	< 10%	28.8%	–	–	–
O=C1NC(c2ccc(Br)cc2)(c2ccc(Br)cc2)C(=O)N1Cc1ccccc1	-74%	–	–	–	–	–
CC(C)CN1C(=O)C(c2ccc(Cl)cc2)(c2ccc(Cl)cc2)NC1=S	-74%	< 20%	76.1%	2090 nM	–	–
CCCCN1C(=O)C(c2ccc(I)cc2)(c2ccc(I)cc2)NC1=S	-74%	< 20%	77.4%	724 nM	–	–
CCCCCCN1C(=O)C(c2ccc(Br)cc2)(c2ccc(Br)cc2)NC1=S	–	< 10%	45.5%	–	–	–
CCCCN1C(=O)NC(c2ccc(I)cc2)(c2ccc(I)cc2)C1=O	-74%	–	–	1820 nM	–	–

Structure (SMILES)	Decrease (Cannabinoid receptor 1 [1])	Displacement [2]	Displacement (Cannabinoid receptor 1 [3])	Ki (Cannabinoid receptor 1 [4])	Ki (Cannabinoid receptor 1 [5])	Increase (Cannabinoid receptor 1 [6])
CCCCCCCCN1C(=O)C(c2ccc(Br)cc2)(c2ccc(Br)cc2)NC1=S	–	< 10%	23.4%	–	–	–
CC(C)CN1C(=O)C(c2ccc(Br)cc2)(c2ccc(Br)cc2)NC1=S	-74%	< 20%	76.3%	1780 nM	–	–
O=C1N(CCc2ccccc2)C(=S)NC1(c1ccc(Br)cc1)c1ccc(Br)cc1	–	< 10%	54.6%	–	> 10 µM	–
CCCCN1C(=O)C(c2ccccc2)(c2ccccc2)NC1=S	–	< 10%	42.8%	–	–	–
C=CCN1C(=O)C(c2ccc(Br)cc2)(c2ccc(Br)cc2)NC1=S	-74%	< 15%	87.2%	871 nM	–	–
CC(C)N1C(=O)C(c2ccc(Br)cc2)(c2ccc(Br)cc2)NC1=S	–	< 15%	91.7%	3630 nM	–	–
CCCCCCCCN1C(=O)C(c2ccccc2)(c2ccccc2)NC1=S	–	< 20%	38.8%	–	–	–
CCCCN1C(=O)NC(c2ccc(Br)cc2)(c2ccc(Br)cc2)C1=O	-74%	–	–	–	–	–
C=CCN1C(=O)C(c2ccccc2)(c2ccccc2)NC1=S	–	< 15%	40%	–	–	–
CCCCCCCN1C(=O)C(c2ccc(Cl)cc2)(c2ccc(Cl)cc2)NC1=S	–	< 10%	67.8%	–	–	–
O=C1N(CCCO)C(=S)NC1(c1ccccc1)c1ccccc1	–	< 10%	20.8%	–	–	–
CCN1C(=O)C(c2ccc(Br)cc2)(c2ccc(Br)cc2)NC1=S	–	< 20%	90.9%	2190 nM	–	–
O=C1N(CCc2ccccc2)C(=S)NC1(c1ccccc1)c1ccccc1	–	< 10%	29.3%	–	–	–
O=C1N(Cc2ccccc2)C(=S)NC1(c1ccccc1)c1ccccc1	–	< 10%	44.7%	–	–	–
CCCCCCC(C)(C)c1cc(O)c2c(c1)OC(C)(C)[C@H]1CC=C(CO)C[C@H]21 [DEXANABINOL]	–	–	–	18.6 nM	–	130%
CC(C)CN1C(=O)C(c2ccccc2)(c2ccccc2)NC1=S	–	< 10%	34.6%	–	–	–
O=C1N(Cc2ccccc2)C(=S)NC1(c1ccc(Cl)cc1)c1ccc(Cl)cc1	-74%	< 15%	74.2%	2190 nM	–	–
